Active and inactive are the calls of the source.
What was measured:
Mus musculus [1] = test: Immunostimulatory activity in C57BL/6 mouse assessed as induction of IFNgamma levels in serum at 2.0 x 10^-4 […], ip measured after 16 hrs by ELISA; format: functional, organism-based
How it was run: (§1)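 C57BL/6 mice dosed intraperitoneally with 5 μg glycolipid per animal (stated as 2.0 × 10–4 […]). Serum collected and cytokines quantified by ELISA: IFN-γ at 16 h post-injection, IL-4 at 4 h post-injection.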

Mus musculus [2] = test: Immunostimulatory activity in C57BL/6 mouse assessed as induction of IL-4 levels in serum at 2.0 x 10^-4 […], ip measured after 4 hrs by ELISA; format: functional, organism-based; how it was run: as §1
iNKT = test: Immunostimulatory activity in human iNKT cells cocultured with HeLa CD1d cells assessed as induction of IFNgamma levels at 0.01 to 1 nM after 24 hrs by ELISA; format: functional, cell-based
How it was run: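 Human iNKT cells cocultured with HeLa cells expressing CD1d plus glycolipid at varying concentrations. After 24 h incubation, IFN-γ in the culture measured by ELISA.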

Measured: Activity

CCCCCCCCCCCCCCCCCCCCCCCCCC(=O)N[C@@H](CO[C@H]1O[C@H](CO)[C@H](O)[C@H](O)[C@H]1O)[C@H](O)[C@H](O)CCCCCCCCCCCCCC
active: all assays above

CCCCCCCCCCCCCCCCCCCCCCCCCC(=O)N[C@@H](CO[C@H]1O[C@H](CO)[C@H](OC(=O)Nc2cccc3ccccc23)[C@H](O)[C@H]1O)[C@H](O)[C@H](O)CCCCCCCCCCCCCC
active: all assays above

CCCCCCCCCCCCCCCCCCCCCCCCCC(=O)N[C@@H](CO[C@H]1O[C@H](CO)[C@@H](NC(=O)Nc2cccc3ccccc23)[C@H](O)[C@H]1O)[C@H](O)[C@H](O)CCCCCCCCCCCCCC
active: all assays above

CCCCCCCCCCCCCCCCCCCCCCCCCC(=O)N[C@@H](CO[C@H]1O[C@H](CO)[C@H](OC)[C@H](O)[C@H]1O)[C@H](O)[C@H](O)CCCCCCCCCCCCCC
active: all assays above

C=C1[C@@H](CO)O[C@H](OC[C@H](NC(=O)CCCCCCCCCCCCCCCCCCCCCCCCC)[C@H](O)[C@H](O)CCCCCCCCCCCCCC)[C@H](O)[C@H]1O
active: all assays above

CCCCCCCCCCCCCCCCCCCCCCCCCC(=O)N[C@@H](CO[C@H]1O[C@H](CO)[C@H](OCc2ccc(Cl)cc2)[C@H](O)[C@H]1O)[C@H](O)[C@H](O)CCCCCCCCCCCCCC
active: all assays above
